Source: PubChem (several laboratories)
Shown are actives, neighbours in structure and some others; about 9% of the full set was active somewhere.
D1 mod: D1 CRE-luciferase signal change, two-sided – cell-based, HEK293 D1, dopamine EC30, D1 allosteric modulator project, primary screen; D(1A) dopamine receptor (Homo sapiens), P21728; dopamine EC30 potentiation; actives deviate in either direction; B-score at 10 µM; actives 5.9% (n = 58,000); AID 641, 2007;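 active = luminescence count or its row- and column-corrected plate score outside the 99.7% band of the plate's sample wells, on either side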
M1 ag: M1 muscarinic receptor agonists, primary screen, CHO-M1 cells, Fluo-4 calcium, agonist mode; B-score at 10 µM; actives 3% (n = 64,000); Fluo-4 calcium fluorescence; active compounds read high; Muscarinic acetylcholine receptor M1;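 active = fluorescence rise, raw or as B-score row- and column-corrected plate score, outside the 99.7% band of its plate's samples, either direction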
mHtt clearance: clearance of mutant huntingtin inclusions, primary screen, imaging, HeLa Exon1htt(103Q)mCFP, confocal imaging; aggregate imaging; zero = plate's median compound well; inhibition, % at 1.5 µM; actives 0.42% (n = 47,000); AID 853, 2007;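 active = inhibition of aggregate fluorescence above about 70%, also judged a hit by eye on the cell image, limit read from the data, passing the limit was not always enough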;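 also: cells exposed to compound for three days before fixation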
AP complement: alternative complement pathway inhibitors, primary screen, biochemical, ELISA, human serum, orthogonally pooled compounds; inhibition, % at 5 µM; actives 0.08% (n = 62,000); AID 1235, 2008; LPS-coated ELISA, C3 deposition; tested in compound mixtures;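 active = inhibition above 30% in each of the two pooled mixtures holding the compound, so the lower value exceeds 30%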;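 also: 0% = serum in Mg-EGTA without compound and 100% = EDTA serum blank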
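Test system: human serum alternative complement pathway, C3 deposition on LPS-coated wells; also added: Plate-bound LPS; doses: 5 µM per compound in ten-compound mixtures; schedule: 1 h at 37 °C; detection: Anti-C3 ELISA, OD 450 nm; evaluation: percent inhibition of C3 deposition onto LPS; repeats: two pool placements per compound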
M1 antag: antagonists of rat M1 muscarinic receptor | B-score at 10 µM | actives 3.4% (n = 64,000) | CHO-M1 cells, Fluo-4 calcium, ACh EC80 antagonist mode; active compounds read low;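 active = calcium fluorescence response, raw or row-and-column corrected B-score, differing from the plate sample mean either way at a set confidence level, mostly lower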
Target sequence (P08482 whole entry, looked up): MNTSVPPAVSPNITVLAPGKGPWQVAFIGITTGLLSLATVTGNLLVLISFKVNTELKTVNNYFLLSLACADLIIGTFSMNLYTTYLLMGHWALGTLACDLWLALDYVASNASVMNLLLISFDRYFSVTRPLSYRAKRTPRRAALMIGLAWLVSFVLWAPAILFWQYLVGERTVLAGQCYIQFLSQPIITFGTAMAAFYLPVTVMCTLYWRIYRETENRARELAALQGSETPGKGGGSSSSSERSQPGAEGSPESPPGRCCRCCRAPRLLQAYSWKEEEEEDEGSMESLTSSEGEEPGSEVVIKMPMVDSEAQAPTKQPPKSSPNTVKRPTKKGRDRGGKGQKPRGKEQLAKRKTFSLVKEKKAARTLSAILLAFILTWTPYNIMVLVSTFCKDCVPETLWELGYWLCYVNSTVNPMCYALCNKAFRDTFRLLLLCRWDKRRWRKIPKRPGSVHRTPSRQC
M1 antag confirm: rat M1 muscarinic receptor antagonists, confirmation, CHO cells, Fluo-4 calcium, duplicate; shares compounds with M1 antag; ACh EC80 antagonism; active compounds read low; calcium response (max-min fluorescence) at 10 µM; actives 43% (n = 1,700); AID 677, 2007;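 active = calcium response below the same-plate mean of wells given acetylcholine alone at its 80%-effect dose, minus 3 SD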;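 also: raw fluorescence intensity difference in arbitrary instrument units and not normalized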
mGluR4 antag: human mGluR4 response to M1 antagonist hits, M1 allosteric modulator project, cell-based, antagonist mode, secondary assay 1. shares compounds with M1 antag. CHO-mGluR4 calcium flux, Fluo-4 fluorescence, glutamate EC80; active compounds read low. fluorescence response (max-min) at 10 µM. actives 0.9% (n = 1,700);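 active = fluorescence response below the plate's average for near-maximal glutamate wells, less 3 SD of those wells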;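 also: raw unnormalized fluorescence span taken in the window right after glutamate addition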
The depositor's hits bear a star.

O=C(CSc1nnnn1C1CCCCC1)NCCc1ccccc1 was read as D1 mod 0.0095, M1 ag -0.38, AP complement 8 and M1 antag 0.24.
For CCOC(=O)CSc1nc2cc(OCC)ccc2cc1C#N the results were D1 mod 2.3, M1 ag -1.1, AP complement 10 and M1 antag -0.24.
Screening OC(CN1CCCCC1)CN(c1ccccc1)c1ccccc1 (centres undefined) returned D1 mod -2.6, M1 ag 1.8, mHtt clearance 63, AP complement 5, M1 antag -22*, M1 antag confirm 78* and mGluR4 antag 193.
Screening Cc1cccc(OCc2nnc(SCc3cc(=O)n4cc(Br)ccc4n3)o2)c1 returned D1 mod 0.014, M1 ag 2, AP complement 18, M1 antag -3*, M1 antag confirm 564 and mGluR4 antag 233.
For CCN(CC)CCCN1C(=O)c2oc3ccccc3c(=O)c2C1c1cc(OC)ccc1OC (centres undefined) the results were D1 mod -0.67, M1 ag -0.92, mHtt clearance -51, AP complement -7, M1 antag -1.9*, M1 antag confirm 644 and mGluR4 antag 270.
COC(=O)c1ccc2c(c1)N(Cc1nc(-c3ccc(Cl)cc3)oc1C)C(=O)C1CCCN21 (centres undefined) was read as D1 mod -0.32, M1 ag -0.21, AP complement 20 and M1 antag 0.51.
For COc1ccc(-c2nnc(-c3cc4ccccc4oc3=O)o2)cc1 the results were mHtt clearance -41.
Screening Brc1cccc(-c2nnc(SCc3ccon3)n2-c2ccccc2)c1 returned D1 mod 3.1, M1 ag -0.52, mHtt clearance inconclusive, AP complement 7 and M1 antag 0.37.
For CC(C)(C)c1[nH]nc2c1C(Cc1ccccc1)C(C#N)=C(N)O2 (centres undefined) the results were D1 mod -0.58, M1 ag -0.21, AP complement 3 and M1 antag 0.76.
For C=CCN(C1CCCCC1)S(=O)(=O)c1ccc2c(c1)oc(=O)n2C the results were D1 mod 0.75, M1 ag 0.83, mHtt clearance -274, AP complement 18, M1 antag -4.9*, M1 antag confirm 567 and mGluR4 antag 289.
`C=CCSc1nc2c(cc1C#N)CCC2` gave D1 mod 2.9, M1 ag 0.1, mHtt clearance -12, AP complement 3 and M1 antag -1.4.
Screening CN1CCCN=C1COC(=O)C(O)(c1ccccc1)C1CCCCC1 (centres undefined) returned D1 mod -0.087, M1 ag 0.51, AP complement 10, M1 antag -16*, M1 antag confirm 26* and mGluR4 antag 247.
`Cc1cnc(C(=O)OCC(=O)N2CCN(C(=O)c3ccco3)CC2)cn1` gave D1 mod -0.31, M1 ag -0.24, mHtt clearance -2, AP complement -5 and M1 antag -0.012.
COc1ccccc1CNS(=O)(=O)c1cccc(S(=O)(=O)N2CCOCC2)c1 was read as D1 mod 0.16, M1 ag 1.3, mHtt clearance 10, AP complement -6, M1 antag -4.7*, M1 antag confirm 605 and mGluR4 antag 209.
For Cc1ccc(N(CC(=O)NCc2ccc3c(c2)OCO3)S(=O)(=O)c2c(C)noc2C)cc1 the results were D1 mod 0.0064, M1 ag 1.5, AP complement 9 and M1 antag 1.7.
`CC1CCN(CCc2nc3cc(NC(=O)Nc4ccccc4)ccc3n2C)CC1` gave D1 mod -0.24, M1 ag -1.1, mHtt clearance 12, AP complement 11, M1 antag -10*, M1 antag confirm 302* and mGluR4 antag 209.
